Experimental data reported in publication PMC6361726 (Bioorganic & medicinal chemistry, 2018).

What was measured:
HK853 [1] = test: Fluorescence polarization; assay type: binding, Thermotoga maritima
[2] = tested on: Methicillin-sensitive Staphylococcus aureus; test: Cell viability by optical density and resazurin indicator dye; assay type: cell-based; conditions: compared to a DMSO control, one replicate
Pseudomonas aeruginosa = test: as above; assay type: cell-based; conditions: compared to a DMSO control, one replicate
HK853 [3] = test: ATP[γ-33P] enzymatic activity inhibition assay; assay type: biochemical, Thermotoga maritima; conditions: at non-aggregating concentrations
Method in brief: (§1)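 Secondary assay run in a coupled competition-aggregation format on two histidine kinases: HK853 from Thermotoga maritima and VicK from Streptococcus pneumoniae. Enzymatic activity is followed using ATP[γ-33P], and the degree of inhibition by the test compound is measured.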

VicK = VicK (Streptococcus pneumoniae, UniProt Q8DPL8); test: ATP[γ-33P] enzymatic activity inhibition assay; assay type: biochemical; conditions: at non-aggregating concentrations
Method in brief: as §1

S. aureus = test: Biofilm formation, crystal violet staining assay; assay type: cell-based, Staphylococcus aureus; conditions: compared to a DMSO control, one replicate
p38 MAP kinase = conditions: read-out: inhibition of p38 MAP kinase; quantity type not given; cited from earlier work
protein kinase D = conditions: cited from earlier work
P. aeruginosa = test: Biofilm formation, crystal violet staining assay; assay type: cell-based, Pseudomonas aeruginosa; conditions: compared to a DMSO control, one replicate

Chain of VicK (Q8DPL8 whole entry): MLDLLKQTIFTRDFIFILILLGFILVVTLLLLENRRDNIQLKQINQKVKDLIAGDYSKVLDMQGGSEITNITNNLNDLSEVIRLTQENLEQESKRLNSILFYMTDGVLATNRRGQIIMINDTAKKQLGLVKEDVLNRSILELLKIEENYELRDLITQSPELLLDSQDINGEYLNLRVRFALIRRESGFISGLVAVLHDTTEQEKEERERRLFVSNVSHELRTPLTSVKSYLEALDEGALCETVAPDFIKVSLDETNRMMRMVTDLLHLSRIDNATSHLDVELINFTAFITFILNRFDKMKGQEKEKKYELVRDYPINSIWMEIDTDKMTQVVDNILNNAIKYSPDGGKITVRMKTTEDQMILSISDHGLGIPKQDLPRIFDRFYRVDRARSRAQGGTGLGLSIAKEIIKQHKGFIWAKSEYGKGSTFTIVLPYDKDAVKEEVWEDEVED

activity in the HTS (FP screen) for HK inhibition (HK853 [1]; related library compounds that were not leads)	Compound	effect on cell viability [2]	displacement of ADP-BODIPY from the HK ATP-binding domain (HK853 [1])	effect on cell viability (Pseudomonas aeruginosa)	inhibition of HK activity (HK853 [3])	inhibition of VicK activity (VicK)	effect on biofilm production (S. aureus)	IC50 (p38 MAP kinase)	inhibition of protein kinase D (protein kinase D)	effect on biofilm production (P. aeruginosa)
inactive	Fc1ccc(-c2c(-c3ccncc3)[nH]c3cccnc23)cc1 [RO1153853–000]									
	Fc1ccc(-c2c(-c3ccncc3)[nH]c3nccnc23)cc1 [compound 32]	did not cause a significant decrease in cell viability	displace ADP-BODIPY	did not cause a significant decrease in cell viability	inhibit	inhibit	little effect	53 nM	potent inhibitor	little effect
